Experimental findings from ChEMBL document CHEMBL1629621, “Evaluation of strategies for improving proteolytic resistance of antimicrobial peptides by using variants of EFK17, an internal segment of LL-37” (Antimicrob Agents Chemother, 2009) are described below.

The nature of data set [1]: Stability of the compound at 136 uM after 4 hrs in presence of […] V8 protease. It counts as ADME. The method, boiled down: (§1)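 Peptide at 136 µM was incubated with protease (peptide:enzyme 300:1) for 4 h at 37°C in 10 mM Tris, pH 7.4. The reaction was stopped by boiling in Laemmli buffer, then run on Tris-Tricine 16.5% SDS-PAGE and Coomassie stained. Band densitometry gave the undegraded fraction, normalized to peptide incubated without enzyme. Two separate experiments.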

In data set [2] the test system is HaCaT. As to the kind of experiment: Cytotoxicity against human HaCaT assessed at 6 to 60 uM by MTT assay. It counts as cell-based. An outline of the steps:
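HaCaT keratinocytes were seeded at 3,000 cells/well, grown to confluence in SFM-BPE-rEGF, and given 6 or 60 µM peptide overnight. MTT was then added for 1 h at 37°C and formazan dissolved in DMSO. Absorbance was read at 550 nm relative to untreated cells, with the 1% Triton X-100 signal as background. Triplicate.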
Background: Tetrazolium dyes change colour on reduction, which living cells bring about.

In data set [3] the test system is Pseudomonas aeruginosa. As to the kind of experiment: Antimicrobial activity against Pseudomonas aeruginosa 15159 after 21 hrs by broth microdilution method. The settings on record: Pseudomonas aeruginosa, 15159, 21 h. In kind it is functional. The method, boiled down:
(§2)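 Microtiter broth dilution at 37°C for 21 h in DEAE-refined LB medium prepared in 10 mM Tris, pH 7.4. Bacteria were grown overnight in 3% trypticase soy broth, rinsed in Tris and used at about 10^6 CFU/ml. Final peptide was 0.6–80 µM in twofold steps. Growth was read visually as pellet and at OD540. MIC is >95% inhibition with no visible pellet. Two separate experiments.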
In general terms: In broth dilution the organism is exposed to a series of concentrations in liquid medium.

Data set [4] has as its system Pseudomonas aeruginosa. Description: Antimicrobial activity against Pseudomonas aeruginosa ATCC 27853 after 21 hrs by broth microdilution method. In kind it is functional. The settings on record: ATCC 27853, 21 h. The method, boiled down:
as §2

Data set [5] concerns Staphylococcus aureus. Description: Antimicrobial activity against Staphylococcus aureus 29213 after 21 hrs by broth microdilution method. It counts as functional. The conditions noted are these: Staphylococcus aureus, 29213, 21 h. An outline of the steps: as §2
Data set [6] has as its system Lipid bilayer. Description: Binding affinity to DOPC-cholesterol liposome at 10 to 1000 uM after 45 mins by ellipsometry. The method, boiled down: (§3)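 Ellipsometry on DOPC-cholesterol bilayers deposited from DDM micelles onto silica. Peptide was added cumulatively in 10 mM Tris, pH 7.4, with 5 mM glucose at 37°C; […] adds 150 mM NaCl. Each step was followed 45 min to saturation. Adsorbed amount was calculated from refractive index and thickness, with dn/dc 0.154 cm3/g. Duplicates.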

Data set [7] is described as follows: Stability of the compound at 136 uM after 4 hrs in presence of Pseudomonas aeruginosa elastase. It counts as ADME. The method, boiled down:
as §1

Data set [8] in a line: Stability of the compound at 136 uM after 4 hrs in presence of human neutrophil elastase. In kind it is ADME. An outline of the steps:
as §1

The subject of data set [9] is Lipid bilayer. As to the kind of experiment: Binding affinity to DOPC-cholesterol liposome at 10 to 1000 uM after 45 mins by ellipsometry in presence of NaCl. The method, boiled down:
as §3

Data set [10] has as its system Staphylococcus aureus. As to the kind of experiment: Antimicrobial activity against Staphylococcus aureus 2844 after 21 hrs by broth microdilution method. In kind it is functional. The conditions noted are these: Staphylococcus aureus, 2844, 21 h. An outline of the steps: as §2
For data set [11], the system named is Lipid bilayer. As to the kind of experiment: Induction of DOPC-cholesterol liposome leakage in cell-free system at 0.1 to 1 uM after 45 mins. In kind it is functional. The method, boiled down: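 Carboxyfluorescein-loaded (100 mM, self-quenching) DOPC-cholesterol 3:2 unilamellar liposomes, about 110 nm, at 10 µM lipid in Tris buffer at 37°C with stirring. Peptide was added at a single concentration per experiment, between 0.01 and 1 µM. After a 10 min baseline, fluorescence increase was followed for 45 min and the limiting leakage level taken.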

Data set [12] is described as follows: Stability of the compound at 136 uM after 4 hrs in presence of aureolysin. It counts as ADME. The method, boiled down:
as §1

The nature of data set [13]: Toxicity in human erythrocytes at 6 to 60 uM by hemolysis assay. In kind it is cell-based. The settings on record: erythrocyte. An outline of the steps:
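EDTA-treated human erythrocytes were washed and used as a 5% suspension in PBS, pH 7.4. Cells were rotated end-over-end with peptide for 1 h at 37°C, then centrifuged. Hemoglobin was read at 540 nm relative to 2% Triton X-100, with spontaneous leakage as background. Triplicate.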

Data set [14] relates to HaCaT. As to the kind of experiment: Cytotoxicity against human HaCaT assessed as LDH release at 6 to 60 uM. It counts as cell-based. The method, boiled down:
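HaCaT keratinocytes were seeded at 3,000 cells/well and grown to confluence in serum-free keratinocyte medium with BPE-rEGF. They were exposed overnight to 6 or 60 µM peptide in that medium. LDH release was measured against a 1% Triton X-100 control, with spontaneous release as background. Triplicate.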

The subject of data set [15] is Staphylococcus aureus. As to the kind of experiment: Antimicrobial activity against Staphylococcus aureus FDA 486 after 21 hrs by broth microdilution method. In kind it is functional. The conditions noted are these: FDA 486, 21 h. An outline of the steps:
as §2

Data set [16] is described as follows: Toxicity in human erythrocytes at 60 uM by hemolysis assay in presence of serum. In kind it is cell-based. The conditions noted are these: erythrocyte.

≈ marks a conversion by molar mass, not a printed value. Calls of active or inactive are those of the source. The calls are words filed in the database; no cut-off is given here. Where a SMILES comes first, the peptide text is derived from it.

What is called MIC is the least concentration at which growth counts as inhibited. A higher MIC goes with a need for much substance. Regarding `CC(C)C[C@H](NC(=O)[C@H](Cc1c[nH]c2ccccc12)NC(=O)[C@H](CC(=O)O)NC(=O)[C@H](CCCCN)NC(=O)[C@H](Cc1c[nH]c2ccccc12)NC(=O)[C@H](CCCNC(=N)N)NC(=O)[C@H](CCC(N)=O)NC(=O)[C@@H](NC(=O)[C@H](Cc1c[nH]c2ccccc12)NC(=O)[C@H](CCCNC(=N)N)NC(=O)[C@H](CCCCN)NC(=O)[C@H](Cc1c[nH]c2ccccc12)NC(=O)[C@@H](N)CCC(=O)O)C(C)C)C(=O)N[C@@H](CCCNC(=N)N)C(=O)N[C@@H](CC(N)=O)C(=O)N[C@@H](CC(C)C)C(=O)N[C@H](C(=O)O)C(C)C` (H-EWKRWVQRWKDWLRNLV-OH), the Stability result is recorded as “Stable” in data set [1], “Unstable” in data set [7], “Stable” in data set [8] and “Stable” in data set [12]. The Activity result in data set [2], in data set [13] and in [14] was “Toxic” in each case. The minimum inhibitory concentration (MIC) in data set [3] was determined as 20 µM (≈ 48 µg/mL); in [4], 10 µM (≈ 24 µg/mL); in [5] it was 10 µM (≈ 24 µg/mL); in data set [10], 5 µM (≈ 12 µg/mL); in data set [15] it was 5 µM (≈ 12 µg/mL). In addition, the result in [6] and in data set [11] was Active. In addition, the outcome in [9] was inactive.

`CC[C@H](C)[C@H](NC(=O)[C@H](CCCNC(=N)N)NC(=O)[C@H](CCC(N)=O)NC(=O)[C@@H](NC(=O)[C@@H](NC(=O)[C@H](CCCNC(=N)N)NC(=O)[C@H](CCCCN)NC(=O)[C@H](Cc1ccccc1)NC(=O)[C@@H](N)CCC(=O)O)[C@@H](C)CC)C(C)C)C(=O)N[C@@H](CCCCN)C(=O)N[C@@H](CC(=O)O)C(=O)N[C@@H](Cc1ccccc1)C(=O)N[C@@H](CC(C)C)C(=O)N[C@@H](CCCNC(=N)N)C(=O)N[C@@H](CC(N)=O)C(=O)N[C@@H](CC(C)C)C(=O)N[C@H](C(=O)O)C(C)C`: in data set [16], the Activity entry is listed as “Non-toxic”. Also, the Stability entry in [1] is “Stable”; in data set [7] it was “Unstable”; in [8], “Unstable”; in data set [12], “Unstable”. The MIC in data set [3] came to 80 µM (≈ 174 µg/mL); in data set [4] it was 80 µM (≈ 174 µg/mL); in [5] it was 80 µM (≈ 174 µg/mL); in [10] it was 20 µM (≈ 43.5 µg/mL); in [15] it was 40 µM (≈ 87 µg/mL). Besides, the outcome in data set [6] and in [11] was Active. For the same molecule, in data set [9], the outcome was inactive.

For the molecule `CC[C@H](C)[C@H](NC(=O)[C@H](CCCNC(=N)N)NC(=O)[C@H](CCC(N)=O)NC(=O)[C@@H](NC(=O)[C@@H](NC(=O)[C@H](CCCNC(=N)N)NC(=O)[C@H](CCCCN)NC(=O)[C@H](Cc1ccccc1)NC(=O)[C@H](CCC(=O)O)NC(C)=O)[C@@H](C)CC)C(C)C)C(=O)N[C@@H](CCCCN)C(=O)N[C@@H](CC(=O)O)C(=O)N[C@@H](Cc1ccccc1)C(=O)N[C@@H](CC(C)C)C(=O)N[C@@H](CCCNC(=N)N)C(=O)N[C@@H](CC(N)=O)C(=O)N[C@@H](CC(C)C)C(=O)N[C@H](C(N)=O)C(C)C`, the Stability entry in [1], in [7], in data set [8] and in data set [12] was “Unstable” in each case. Further, the Activity entry in [2], in [13] and in data set [14] was “Toxic” throughout. Further, the minimal inhibitory concentration (MIC) in [3] amounted to 10 µM (≈ 22.2 µg/mL); in data set [4] it was 10 µM (≈ 22.2 µg/mL); in data set [5], 10 µM (≈ 22.2 µg/mL); in [10] it was 5 µM (≈ 11.1 µg/mL); in data set [15] it was 5 µM (≈ 11.1 µg/mL). The outcome in [6] was Active. The result in data set [9] was inactive.
